Screens from PubChem.
hK5 inh: blocks human kallikrein 5 protease activity; Q9Y337; recombinant hK5, fluorogenic AMC substrate cleavage; inhibition, % at 5 µM; 210,000 compounds, 0.59% hits; AID 873;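 active = inhibition of 40% or more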
Target sequence (Q9Y337 67-293 limits assumed): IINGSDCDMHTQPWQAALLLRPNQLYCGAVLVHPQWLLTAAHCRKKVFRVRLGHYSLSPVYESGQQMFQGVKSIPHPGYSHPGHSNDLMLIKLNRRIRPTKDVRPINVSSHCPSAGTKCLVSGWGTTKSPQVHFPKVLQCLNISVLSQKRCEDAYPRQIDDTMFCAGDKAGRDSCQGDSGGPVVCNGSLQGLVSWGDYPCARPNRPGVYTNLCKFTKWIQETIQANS
FXIa inh 1536: blocks human coagulation factor XIa protease activity | P03951 | purified FXIa, Boc-Glu-Ala-Arg-AMC fluorogenic substrate | inhibition, % at 5 µM | 220,000 compounds, 0.14% hits | AID 798;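 active = inhibition of at least 40%; inactive = inhibition below 40%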;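 note: fluorescence of freed AMC excited at 355 nm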
PGE2 EP2 inh: blocks the human prostaglandin E2 receptor EP2; P43116; C6 glioma cells expressing human EP2, cAMP TR-FRET; cells stimulated with saturating PGE2; inhibition, % at 25 µM; 260,000 compounds, 0.52% hits; AID 1422;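 active = percent inhibition above 40 after rounding to a whole number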;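 note: rat C6 glioma host cells with rolipram phosphodiesterase inhibitor present; the protocol text gives 20 µM as final concentration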
Target sequence (P43116 whole entry, looked up): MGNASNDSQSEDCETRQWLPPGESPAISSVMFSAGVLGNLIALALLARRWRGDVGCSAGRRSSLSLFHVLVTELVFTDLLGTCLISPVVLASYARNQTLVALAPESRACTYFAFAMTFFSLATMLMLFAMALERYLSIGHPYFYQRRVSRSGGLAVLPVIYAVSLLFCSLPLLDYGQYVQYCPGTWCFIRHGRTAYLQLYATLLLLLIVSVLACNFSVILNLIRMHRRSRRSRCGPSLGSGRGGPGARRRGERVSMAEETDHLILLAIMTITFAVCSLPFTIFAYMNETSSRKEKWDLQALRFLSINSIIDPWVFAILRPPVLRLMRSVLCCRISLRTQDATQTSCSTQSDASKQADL
Thrombin inh: inhibitors of human thrombin. AID 1046. alpha-thrombin, Boc-VPR-AMC fluorogenic substrate cleavage. 220,000 compounds, 0.26% hits. inhibition, % at 5 µM. P00734;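 active = inhibition at or above 40%; inactive = inhibition below 40%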
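System: Human alpha-thrombin protein | Medium: pH 7.5 Tris (50 mM) with NaCl 150 mM, Tween 20 0.05% | Times: Enzyme reaction carried out at room temperature | Detection: AMC fluorescence, 355/460 nm | Evaluation: Percent inhibition scaled between no-compound controls and no-enzyme blanks | Benchmarks: Enzyme without compound as high, wells lacking enzyme as low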
FXIIa inh 1536: factor XIIa (human) inhibition; P00748; inhibition, % at 5 µM; purified FXIIa, Boc-QGR-AMC fluorogenic substrate, 2 h; 220,000 compounds, 0.3% hits; in the data active = inhibition above about 40%
EP2 mod: EP2 receptor (human) modulation; P43116; EP2-expressing cells, cAMP HTRF FRET, PGE2 co-stimulation; induction, % at 25 µM; 260,000 compounds, 0.83% hits; AID 940;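 active = compounds whose cAMP rise, as percent of the full-agonist control response, exceeds 60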;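 note: rat C6 glioma line stably carrying human EP2 under a CMV promoter; the protocol text gives 20 µM as final concentration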
Hits are given with their value; i = inactive; nt = no result shown; ! = a repeat was not active. This is a sample that favours compounds with a hit; in the whole collection about 2.1% have one here.

SMILES	hK5 inh	FXIa inh 1536	PGE2 EP2 inh	Thrombin inh	FXIIa inh 1536	EP2 mod
CN1CCN(CC(=O)N2CCn3c4c(c5cc(C6CCCCC6)ccc53)CCCC42)CC1 (stereo not given)	i	i	91.4	i	i	i
N#CC1=C(N)C(C#N)(C#N)[C@H](c2ccoc2)[C@H]2CN(Cc3ccccc3)CC=C12	112	i	i	i	i	i
CN(C)CCCN(Cc1ccco1)Cc1cc2c(cc1Br)OCO2	nt	nt	i	nt	nt	i
COc1cc(C=O)ccc1Oc1nc(Nc2ccc(F)cc2F)nc(N2CCOCC2)n1	63	i	i	i	i	i
COc1cc(OC)cc(C(=O)/C=C2\Sc3ccccc3N2C)c1	nt	i	i	i	i	i
CC(C)(C)C(=O)N1NC(=Nc2ccccc2)SC1(C)C	i	i	i	i	40	i
COc1ccc(S(=O)(=O)NC(CCSC)C(=O)NC2CCCCC2)cc1 (stereo not given)	41.3	i	i	i	i	i
CCc1ccc2[nH]c(=O)c(C(c3nnnn3C(C)(C)C)N(Cc3ccco3)CC3CCCO3)cc2c1 (stereo not given)	nt	nt	i	nt	nt	66
CCOCCCNC(=S)N(Cc1cc2cc(CC)ccc2[nH]c1=O)C1CCCCC1	nt	nt	i	nt	nt	i
O=C(CCS(=O)(=O)c1cccc2nsnc12)NC1CCCCCC1	40.9	i	i	i	i	i
N#CCn1c(C2CCCCC2)nc2ccccc2c1=O	i	i	i	i	i	i
O=C(Cc1cccs1)N1CCC[C@@H](Cn2nc(-c3cccs3)ccc2=O)C1	nt	nt	i	nt	nt	i
COc1ccc2[nH]c(=O)c(C(c3nnnn3Cc3ccc(F)cc3)N3CCCCCC3)cc2c1 (stereo not given)	nt	nt	i	nt	nt	i
COc1ccc(-n2c(SCC(=O)Nc3ccccc3)nnc2-c2cccnc2)cc1	nt	nt	i	nt	nt	i
Cc1ccc(OCCCN2C(=O)C(=O)c3cccc(C)c32)cc1	i	i	i	i	i	63
COc1cc(N=Nc2cccc(S(N)(=O)=O)c2)c2ccccc2c1N	i	i	79!	i	i	i
CCCCN1C(=O)C2ON(c3ccccc3C)C(c3ccco3)C2C1=O (stereo not given)	i	i	i	i	i	63
O=C(C[n+]1cnn(CC(=O)c2ccc(Cl)cc2Cl)c1)c1ccc([N+](=O)[O-])cc1	i	i	i	51	i	i
CC(C)c1nc(-c2cc3ccccc3[nH]c2=O)no1	nt	nt	i	nt	nt	i
Cc1cc(NC(=O)c2ccc(S(=O)(=O)N(C)CC3CCCO3)cc2)no1 (stereo not given)	i	i	i	i	i	i
O=c1[nH]c(CNCc2ccccc2)nc2sc3c(c12)CCCC3	nt	nt	i	nt	nt	i
Cc1cc(C)cc(-n2nnnc2SCC(=O)Nc2nc3ccccc3s2)c1	nt	nt	i	nt	nt	i
N/C(=N\OC(=O)c1cccc(Cn2cc(C(F)(F)F)ccc2=O)c1)c1ccc(Cl)cc1	51.8	i	i	i	i	i
Cc1ccc(C)c2[nH]c(=O)c(C(c3nnnn3CCc3ccccc3)N3CCCCC3)cc12 (stereo not given)	nt	nt	i	nt	nt	85
Cc1cc(-c2cccs2)c2c(n1)sc1c(=O)[nH]c(=O)[nH]c12	i	i	47	i	i	i
SMILES	hK5 inh	FXIa inh 1536	PGE2 EP2 inh	Thrombin inh	FXIIa inh 1536	EP2 mod
COC(=O)c1cn(Cc2cccc(C)c2)nn1	i	i	i	i	i	i
COc1ccc(N(Cc2cc3cccc(C)c3[nH]c2=O)C(=O)C2CCCO2)cc1 (stereo not given)	54	i	i	i	i	i
COCCn1c(SCC(=O)c2ccc(OC)cc2)nc2sc3c(c2c1=O)CCC3	nt	nt	i	nt	nt	i
CC1=CC(=O)c2c(O)ccc(O)c2C1=O	i	i	84	i	i	i
CCOC(=O)Cc1csc(NC(=O)c2sc3nc4cc(C)ccc4cc3c2N)n1	i	i	i	i	i	i
COC(=O)[C@H]1CN(C(=O)CCc2ccco2)C[C@@H]1c1ccc(F)cc1	nt	nt	nt	nt	nt	i
Cc1ccccc1N(CC(=O)NC1CCCC1)C(=O)c1snc(C(N)=O)c1N	nt	nt	i	nt	nt	i
COc1ccc(Br)cc1-c1nc(CCl)cs1	i	i	i	i	i	63
S=C(Nc1ccc2c(c1)Cc1ccccc1-2)Nc1ccc2c(c1)Cc1ccccc1-2	nt	nt	55	nt	nt	i
CN1CCN(S(=O)(=O)Cc2ccc(Cl)cc2)CC1	70	41	i	i	i	i
CCCN1C2CCCC1CC(NC(=O)c1ccccc1Cl)C2 (stereo not given)	nt	nt	i	nt	nt	i
Cc1sc2nc(CCC(=O)NN)n(N)c(=O)c2c1C	nt	nt	i	nt	nt	i
CC(C)Oc1ccc(C(=O)NC(=S)Nc2ccc(Cl)cn2)cc1	nt	nt	i	nt	nt	i
N#Cc1nc(COc2ccc(Br)cc2)oc1NCCN1CCOCC1	45	i	i	i	i	i
CCOC(=O)CSc1nnc2c3ccccc3nc(Cc3ccccc3)n12	nt	nt	i	nt	nt	64.6
CCOc1ccc(C(=O)Nc2sc3c(c2C#N)CCC3)cc1	nt	nt	i	nt	nt	i
CC1CCN(c2nc3c(c(=O)[nH]2)CCN(Cc2ccc(Br)o2)C3)CC1	nt	nt	nt	nt	nt	i
Cc1ccc(-c2nnc3n2N=C(c2ccc(Br)cc2)CS3)cc1	i	i	i	i	53	i
CC1(C)Cc2nc3sc4c(SCC(=O)NCc5ccccc5)ncnc4c3cc2CO1	i	i	i	i	i	63
O=C1CC(c2ccccc2)CC(O)=C1C=NCCN1CCN(C(=S)Nc2cccc(Cl)c2)CC1 (stereo not given)	43.5	i	i	i	i	i
CC(C)S(=O)(=O)c1csc(NC(=O)Nc2cccc([N+](=O)[O-])c2)c1Cl	i	i	54	i	i	i
O=C(Nc1nnc(-c2ccccc2)s1)c1cc(S(=O)(=O)N2CCOCC2)c(Cl)cc1Cl	i	i	i	i	41.5	i
CN(C)c1ncnc2c1ncn2CCn1cnc2c(N(C)C)ncnc21	nt	nt	46	nt	nt	i
COc1cccc(/C=N/NC(=O)c2[nH]c(C)c(C(=O)N/N=C/c3cccc(OC)c3O)c2C)c1O	i	40	i	i	i	i
O=c1oc(-c2ccc(Br)o2)nc2ccccc12	i	i	i	i	46	i
SMILES	hK5 inh	FXIa inh 1536	PGE2 EP2 inh	Thrombin inh	FXIIa inh 1536	EP2 mod
CC1=C(C#N)c2nc(N)c(C#N)c(C)c2/C1=C\c1ccc(N2CCOCC2)cc1	nt	nt	i	nt	nt	i
CCOc1ccc(N(CC(=O)Nc2cccc(F)c2)S(=O)(=O)c2c(C)noc2C)cc1	41.9	i	i	i	44.9	i
Cc1sc2nc(CN(Cc3cccs3)C(=O)CCc3ccccc3)[nH]c(=O)c2c1C	nt	nt	i	nt	nt	i
COc1ccc(S(=O)(=O)N2CCC(C(=O)NCCO)CC2)cc1C	nt	nt	i	nt	nt	i
N#CCSc1nnc(COc2cccc3ccccc23)n1-c1ccccc1	i	i	i	i	i	i
COc1ccccc1NC(=O)CSc1nc(C2CCCCC2)nc2ccccc12	nt	nt	i	nt	nt	78.6
COc1cc(/C=C/C(=O)OCc2c(C)noc2C)ccc1OC(F)F	54.1	i	83.1	i	i	i
